Test results: ChEMBL document CHEMBL5532644, “Discovery of 4-hydroxyl pyrazole derivatives as potent ferroptosis inhibitors” (Eur J Med Chem, 2024)
The source made the active and inactive calls. The rule behind the calls is not given here.

Experiments:
[1] = system: HT-1080; assay: Anti-ferroptotic activity in human HT-1080 cells assessed as cell viability incubated for 24 hrs by Cell-titer-glo assay; type: functional, cell-based
In short: (§1)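 Seeded at 2000–5000 cells/well; 24 h later cells were co-treated with 1 μM RSL3 and graded inhibitor concentrations for 24 h, then viability was read. EC50 came from sigmoidal nonlinear regression fits. Three independent experiments, means ± SD. HT-1080 and H9c2 were grown in DMEM; BJ in α-MEM with nonessential amino acids and 1 mM pyruvate; all media had 10% FBS.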

[2] = Antioxidant activity assessed as DPPH radical scavenging activity incubated for 1 hr by spectrophotometric analysis; type: functional
In short: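 Compound in DMSO was mixed with methanolic DPPH to give 40 μM DPPH (final) across a range of compound concentrations. After 1 h at room temperature, absorbance was read at 517 nm. Scavenging % = [A(DMSO) − A(sample)]/[A(DMSO) − A(methanol)] × 100, with DMSO as zero control and methanol as blank.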

[3] = Antioxidant activity assessed as ABTS radical scavenging activity measured for 6 mins by absorbance based analysis; type: functional
In short: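 ABTS (14 mM stock in water) was oxidised with 2.45 mM (final) potassium persulfate in the dark at room temperature for 18 h. The radical was diluted to 100 μM in 50 mM sodium phosphate, pH 7.4. Compounds (1–100 μM) were added, incubated at 30 °C for 6 min, and absorbance was read at 415 nm.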

[4] = system: 786-0; assay: Inhibition of RSL3-induced ferroptosis in human 786-0 cells assessed as recovery in loss of cell morphology at 1 uM measured after 1 day by light microscopy based analysis; type: functional
In short: (§2)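 786-O cells were seeded at 5000/well. After 24 h, 1 μM RSL3 was added together with inhibitor at 1 or 0.0625 μM. After one day of incubation, cell morphology (shrinkage, membrane rupture) was inspected by light microscopy.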

[5] = system: H9c2; assay: Anti-ferroptotic activity against RSL3 induced ferroptosis in rat H9c2 cells assessed as cell viability incubated for 24 hrs by Cell-titer-glo assay; type: functional, cell-based; conditions: H9c2, 24 h; in short: as §1
[6] = system: 786-0; assay: Inhibition of RSL3-induced ferroptosis in human 786-0 cells assessed as recovery of shrunken cells at 0.0625 uM measured after 1 day by light microscopy based analysis; type: functional, cell-based; in short: as §2
[7] = system: HT-1080; assay: Anti-ferroptotic activity against RSL3 induced ferroptosis in human HT-1080 cells assessed as decrease in lipid peroxidation at 1 uM measured after 8 hrs by C11-BODIPY staining based flow cytometric analysis (reference value: 3.06%); type: functional; design: scale not given: the % may be the effect or the level left
[8] = Metal chelating activity assessed as Fe3+ chelation at 20 mM at […] absorbance
In short: (§3)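 Compound was dissolved in MeOH at 20 mM and mixed with FeSO4 (Fe2+) or FeCl3 (Fe3+) at 10 mM. Samples were diluted with MeOH/H2O, UV–vis spectra were recorded, and the absorption peak at 261 nm was quantified.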

[9] = system: 786-0; assay: Inhibition of RSL3-induced ferroptosis in human 786-0 cells assessed as recovery of membrane rupture at 0.0625 uM measured after 1 day by light microscopy based analysis; type: functional, cell-based; in short: as §2
[10] = system: HT-1080; assay: Anti-ferroptotic activity against imidazole ketone erastin (IKE) induced ferroptosis in human HT-1080 cells assessed as cell viability incubated for 24 hrs by Cell-titer-glo assay; type: functional, cell-based; conditions: HT-1080, 24 h
In short: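 HT-1080 cells (DMEM, 10% FBS) were seeded at 2000–5000/well. After 24 h they received 2.5 μM IKE plus graded inhibitor concentrations for 24 h, and viability was measured. EC50 came from sigmoidal nonlinear regression. Three independent experiments, means ± SD.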

[11] = system: HT-1080; assay: Anti-ferroptotic activity in human HT-1080 cells assessed as suppression of erastin induced cytosolic ROS accumulation at 1 uM incubated for 24 hrs by DCFH-DA staining based confocal microscopy analysis; type: functional, cell-based
In short: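 HT-1080 cells on glass coverslips (4 × 10^5/well, overnight) were co-treated for 24 h with 5 μM erastin and either DMSO or inhibitor at 1 μM. Cells were washed with PBS, loaded with 10 μM (final) DCFH-DA at 37 °C for 20 min, washed three times and imaged by confocal laser scanning microscopy.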

[12] = system: 786-0; assay: Inhibition of RSL3-induced ferroptosis in human 786-0 cells assessed as recovery of membrane rupture at 1 uM measured after 1 day by light microscopy based analysis; type: functional, cell-based; in short: as §2
[13] = Metal chelating activity assessed as Fe2+ chelation by measuring change in UV-vis absorption at 20 mM at […] absorbance; in short: as §3
[14] = system: 786-0; assay: Inhibition of RSL3-induced ferroptosis in human 786-0 cells assessed as recovery of shrunken cells at 1 uM measured after 1 day by light microscopy based analysis; type: functional, cell-based; in short: as §2
[15] = system: HT-1080; assay: Anti-ferroptotic activity against RSL3 induced ferroptosis in human HT-1080 cells assessed as cell viability incubated for 24 hrs by Cell-titer-glo assay; type: functional, cell-based; conditions: HT-1080, 24 h; in short: as §1
[16] = system: 786-0; assay: Anti-ferroptotic activity against RSL3 induced ferroptosis in human 786-0 cells assessed as cell viability incubated for 24 hrs by Cell-titer-glo assay; type: functional, cell-based; conditions: 786-0, 24 h; in short: as §1
[17] = Metal chelating activity assessed as Fe3+ chelation by measuring change in UV-vis absorption at 20 mM at […] absorbance; in short: as §3
[18] = system: BJ; assay: Anti-ferroptotic activity against RSL3 induced ferroptosis in human BJ cells assessed as cell viability incubated for 24 hrs by Cell-titer-glo assay; type: functional, cell-based; in short: as §1
[19] = Metal chelating activity assessed as Fe2+ chelation at 20 mM at […] absorbance; in short: as §3
[20] = system: 786-0; assay: Inhibition of RSL3-induced ferroptosis in human 786-0 cells assessed as recovery from loss of cell morphology at 0.0625 uM measured after 1 day by light microscopy based analysis; type: functional; in short: as §2

Cc1ccc(-c2[nH]nc(-c3ccc([N+](=O)[O-])cc3)c2O)cc1
EC50 ([1]; Homo sapiens, HT-1080, 24 h): 120 nM

Oc1c(-c2ccc(F)cc2)n[nH]c1-c1ccccc1
EC50 ([1]; Homo sapiens, HT-1080, 24 h): 79.6 nM
EC50 ([1]; ht-1080): 42.4 nM

Cn1nc(-c2ccc(Cl)cc2)c(N)c1-c1ccccc1
Activity [2]: 14.6 µM
EC50 ([1]; Homo sapiens, HT-1080, 24 h): 720 nM
Activity [3]: > 200 µM

Oc1c(-c2ccc(Cl)cc2)n[nH]c1-c1ccc(F)cc1
EC50 ([1]; Homo sapiens, HT-1080, 24 h): 52.7 nM

CN(C)CCCNC(=O)c1ccc(-c2[nH]nc(-c3ccc(Cl)cc3)c2O)cc1
EC50 ([1]; Homo sapiens, HT-1080, 24 h): 44.8 nM

Oc1ccc(-c2[nH]nc(-c3ccc(Cl)cc3)c2O)cc1
inhibition [4]: Active
EC50 [5]: 43.3 nM
inhibition [6]: Active
Activity [7]: 1.42%
Activity [8]: inactive
Activity [2]: 3.94 µM
inhibition [9]: Active
EC50 [10]: 48.3 nM
EC50 ([1]; Homo sapiens, HT-1080, 24 h): 8.6 nM
Activity [11]: Active
inhibition [12]: Active
Activity [13]: inactive
inhibition [14]: Active
EC50 [15]: 8.6 nM
Activity [3]: 6.3 µM
EC50 [16]: 89.7 nM
Activity [17]: inactive
EC50 [18]: 11.3 nM
Activity [19]: inactive
inhibition [20]: Active

Oc1c(-c2cccc(Cl)c2)n[nH]c1-c1ccccc1
EC50 ([1]; Homo sapiens, HT-1080, 24 h): 187 nM

COC(=O)c1ccc(-c2[nH]nc(-c3ccc(Cl)cc3)c2O)cc1
EC50 ([1]; Homo sapiens, HT-1080, 24 h): 51.1 nM

CCCCc1[nH]nc(-c2ccccc2)c1O
EC50 ([1]; Homo sapiens, HT-1080, 24 h): 150 nM

Oc1c(-c2ccc(Cl)cc2)n[nH]c1-c1ccccc1
Activity [2]: 4.97 µM
EC50 ([1]; Homo sapiens, HT-1080, 24 h): 30.8 nM
EC50 ([1]; ht-1080): 18.9 nM
Activity [3]: 112 µM

CCOC(=O)c1ccc(NC2CCCCC2)c(N)c1
inhibition [4]: Active
EC50 [5]: 68.6 nM
inhibition [6]: inactive
Activity [7]: 9.2%
Activity [2]: 6.48 µM
inhibition [9]: inactive
EC50 [10]: 75.2 nM
EC50 ([1]; Homo sapiens, HT-1080, 24 h): 23.4 nM
inhibition [12]: Active
inhibition [14]: Active
EC50 [15]: 23.4 nM
Activity [3]: 49.8 µM
EC50 [16]: 253 nM
EC50 [18]: 38.2 nM
inhibition [20]: inactive

Oc1c(-c2ccccc2Cl)n[nH]c1-c1ccccc1
EC50 ([1]; Homo sapiens, HT-1080, 24 h): 94.9 nM

O=C(NO)c1ccc(-c2[nH]nc(-c3ccc(Cl)cc3)c2O)cc1
EC50 ([1]; Homo sapiens, HT-1080, 24 h): 80.2 nM

COc1ccc(-c2[nH]nc(-c3ccc(Cl)cc3)c2O)cc1OC
EC50 ([1]; Homo sapiens, HT-1080, 24 h): 31.7 nM

Oc1c(-c2ccc(-c3ccccc3)cc2)n[nH]c1-c1ccccc1
EC50 ([1]; Homo sapiens, HT-1080, 24 h): 39.5 nM

Oc1c(-c2ccc(Cl)cc2)n[nH]c1-c1ccc(C(F)(F)F)cc1
EC50 ([1]; Homo sapiens, HT-1080, 24 h): 187 nM

CCNC(=O)c1ccc(-c2[nH]nc(-c3ccc(Cl)cc3)c2O)cc1
EC50 ([1]; Homo sapiens, HT-1080, 24 h): 81.9 nM

Oc1c(-c2ccc(Cl)cc2)n[nH]c1-c1cccc2ccccc12
EC50 ([1]; Homo sapiens, HT-1080, 24 h): 44.8 nM

Oc1c(-c2ccc(C(F)(F)F)cc2)n[nH]c1-c1ccccc1
EC50 ([1]; Homo sapiens, HT-1080, 24 h): 79.6 nM

Cn1nc(-c2ccc(Cl)cc2)c(O)c1-c1ccccc1
EC50 ([1]; Homo sapiens, HT-1080, 24 h): 22 nM

COc1ccc(-c2[nH]nc(-c3ccc(Cl)cc3)c2O)cc1
EC50 ([1]; Homo sapiens, HT-1080, 24 h): 23.1 nM

Oc1c(-c2ccc(Cl)cc2Cl)n[nH]c1-c1ccccc1
EC50 ([1]; Homo sapiens, HT-1080, 24 h): 56.6 nM

Oc1c(-c2ccccc2)n[nH]c1-c1ccc(Br)cc1
EC50 ([1]; Homo sapiens, HT-1080, 24 h): 22.6 nM

COc1ccc(-c2n[nH]c(-c3ccccc3)c2O)cc1
EC50 ([1]; Homo sapiens, HT-1080, 24 h): 24.8 nM
EC50 ([1]; ht-1080): 32.1 nM

Oc1c(-c2ccc3c(c2)OCO3)n[nH]c1-c1ccccc1
EC50 ([1]; Homo sapiens, HT-1080, 24 h): 27.4 nM

Oc1c(-c2ccccc2)n[nH]c1-c1ccccc1
EC50 ([1]; Homo sapiens, HT-1080, 24 h): 69.1 nM

O=C(O)c1ccc(-c2[nH]nc(-c3ccc(Cl)cc3)c2O)cc1
EC50 ([1]; Homo sapiens, HT-1080, 24 h): > 1000 nM

Oc1c(-c2ccc(Cl)cc2)nn(-c2ccccc2)c1-c1ccccc1
EC50 ([1]; Homo sapiens, HT-1080, 24 h): 24.6 nM

Oc1ccc(-c2[nH]nc(-c3ccc(Cl)cc3)c2O)cc1O
EC50 ([1]; Homo sapiens, HT-1080, 24 h): 26.1 nM

Oc1c(-c2ccc(Cl)cc2)n[nH]c1-c1cnc[nH]1
EC50 ([1]; Homo sapiens, HT-1080, 24 h): 25.9 nM

Clc1ccc(-c2cc(-c3ccccc3)n[nH]2)cc1
Activity [2]: > 100 µM
EC50 ([1]; Homo sapiens, HT-1080, 24 h): > 1000 nM
Activity [3]: > 200 µM

Oc1c(-c2ccccc2)n[nH]c1-c1ccco1
EC50 ([1]; Homo sapiens, HT-1080, 24 h): > 1000 nM
